Data from ChEMBL document CHEMBL2424538, “Synthesis, resolution, and biological evaluation of atropisomeric (aR)- and (aS)-16-methyllamellarins N: unique effects of the axial chirality on the selectivity of protein kinases inhibition” (J Med Chem, 2013).
Calls of active or inactive are those of the source. The calls are words filed in the database; no cut-off is given here.

Columns and labels:
Bos taurus = organism: Bos taurus; experiment: Inhibition of calf thymus DNA topoisomerase 1-mediated relaxation of supercoiled pBR322 plasmid DNA at 50 uM 30 mins by ethidium bromide staining
[1] = Inhibition of M-phase starfish oocytes CDK1/cyclin B using [gamma-33P]ATP after 30 mins; parameters: species or system Marthasterias glacialis; conditions: oocyte
How it was run: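 CDK1/cyclin B extracted from oocytes in homogenization buffer, affinity-purified on p9CKShs1-Sepharose and eluted with free p9CKShs1. Activity measured in buffer C with 1 mg/mL histone H1 and 15 μM [γ-33P]ATP, 30 min at 30 °C. Read-out: 33P captured on P81 phosphocellulose by scintillation counting; blank subtracted; activity as % of uninhibited control; DMSO controls.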

HeLa = experiment: Cytotoxicity against human HeLa cells after 72 hrs by colony formation assay; assay type: functional, cell-based
How it was run: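 HeLa cells, 100−150 per well, cultured 72 h at 37 °C under 5% CO2 with varying compound concentrations in MEM with 10% fetal calf serum plus penicillin/streptomycin. Colonies (clusters of ≥40 cells) counted after methylene blue staining. Duplicates, at least four concentrations; IC50 by least-squares fit to logarithm-probit analysis.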

[2] = target: Dual specificity tyrosine-phosphorylation-regulated kinase 1A (Homo sapiens, UniProt Q13627); experiment: Inhibition of human recombinant DYRK1A expressed in Escherichia coli using [gamma-33P]ATP after 30 mins
How it was run: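 Enzyme (DYRK1A GST fusion purified on glutathione-agarose) assayed like CDK1/cyclin B: buffer C, 1 mg/mL histone H1, 15 μM [γ-33P]ATP, 30 min at 30 °C, P81 filter capture, scintillation counting, % of activity without inhibitor.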

IMR-32 = experiment: Cytotoxicity against human IMR32 cells after 72 hrs by MTS assay; assay type: functional, cell-based; conditions: IMR-32, 72 h
How it was run: (§1)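 Neuroblastoma cells grown in DMEM with 2 mM L-glutamine, antibiotics and 10% FCS; viability read by MTS reduction. Triplicate assays, values within 10%. IC50 estimated graphically from dose−response curves of at least six inhibitor concentrations.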

[3] = target: Glycogen synthase kinase-3 (Sus scrofa, UniProt B2LUN4+I6LNT8); experiment: Inhibition of porcine brain GSK-3alpha/beta using GS-1 peptide and [gamma-33P]ATP as substrate after 30 mins
How it was run: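 GSK-3α/β purified on immobilized axin, diluted 1/100 in 1 mg/mL BSA with 10 mM DTT. Substrate GS-1 phosphopeptide (5 μL of 4 μM), buffer A pH 7.5, 15 μM [γ-33P]ATP, 30 min at 30 °C. Radioactivity on P81 paper counted; blank subtracted; results as % of activity without inhibitor.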

[4] = Inhibition of porcine brain CK1delta/epsilon using CKS peptide and [gamma-33P]ATP as substrate after 30 mins; parameters: species or system Sus scrofa
How it was run: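 CK1δ/ε affinity-purified on immobilized axin fragment. Reaction captured on P81 phosphocellulose, washed in 1% phosphoric acid, scintillation counted; blanks subtracted; activity as % of no-inhibitor control, DMSO controls.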

[5] = Cytotoxicity against human SH-SY5Y cells after 72 hrs by MTS assay; assay type: functional, cell-based; how it was run: as §1

Row | Compound | inhibition (Bos taurus) | IC50 [1] [nM] | IC50 (HeLa) [nM] | IC50 [2] [nM] | IC50 (IMR-32) [nM] | IC50 [3] [nM] | IC50 [4] [nM] | IC50 [5] [nM]
1 | COc1cc(-c2c3c4cc(OC)c(O)cc4oc(=O)c3n3ccc4cc(O)c(OC)cc4c23)ccc1O | Active |  |  |  |  |  |  | 
2 | CC[C@@]1(O)C(=O)OCc2c1cc1n(c2=O)Cc2cc3ccccc3nc2-1 | Active |  |  |  |  |  |  | 
3 | COc1ccc(-c2c3c4cc(OC)c(O)cc4oc(=O)c3n3ccc4cc(O)c(OC)cc4c23)cc1O | Active | 70 | 32 | 35 | 19 | 5 | > 10000 | 40
